Measured values as given in ChEMBL document CHEMBL1136510, “Nociceptin/Orphanin FQ(1-13)NH2 analogues modified in the Phe1-Gly2 peptide bond” (Bioorg Med Chem Lett, 2003).
Calls of active or inactive are those of the source. The rule behind the calls is not given here.

Key:
[1] = species on record: Mus musculus; assay: (§1) Agonistic activity determined by its ability to inhibit the electrically evoked contraction of the mouse vas deferens (mVD); format: functional
In short: (§2)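 Isolated mouse vas deferens, electrically stimulated; inhibition of evoked twitch contraction. Cumulative concentration-response curves up to 10 µM (highest concentration tested); potency expressed as pEC50.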

[2] = species on record: Mus musculus; assay: as §1; format: functional, organism-based; in short: as §2
[3] = species on record: Mus musculus; assay: Agonistic activity determined by its ability to inhibit the electrically evoked contraction of the mouse vas deferens (mVD); Inactive up to 10 uM; format: functional; in short: as §2

Row | EC50 [2] [µM] | Log EC50 [3] | SMILES | Emax [1] [%]
1 | 0.0141 | – | C[C@H](NC(=O)CNC(=O)[C@@H](NC(=O)[C@H](Cc1ccccc1)NC(=O)CNC(=O)CNC(=O)[C@@H](N)Cc1ccccc1)[C@@H](C)O)C(=O)N[C@@H](CCCNC(=N)N)C(=O)N[C@@H](CCCCN)C(=O)N[C@@H](CO)C(=O)N[C@@H](C)C(=O)N[C@@H](CCCNC(=N)N)C(=O)N[C@@H](CCCCN)C(N)=O | 90
2 | – | inactive | C[C@H](NC(=O)CNC(=O)[C@@H](NC(=O)[C@H](Cc1ccccc1)NC(=O)CNC(=O)CNC[C@@H](N)Cc1ccccc1)[C@H](C)O)C(=O)N[C@@H](CCCN=C(N)N)C(=O)N[C@@H](CCCCN)C(=O)N[C@@H](CO)C(=O)N[C@@H](C)C(=O)N[C@@H](CCCN=C(N)N)C(=O)N[C@@H](CCCCN)C(N)=O | –
